Assay results: ChEMBL document CHEMBL4425094, “Novel Benzo[a]quinolizidine Analogs Induce Cancer Cell Death through Paraptosis and Apoptosis” (J Med Chem, 2016)
Activity calls are given as the source filed them. No cut-off for these calls is given here.

Columns and labels:
PC-3 [1] = assay: Cytotoxicity against human PC3 cells assessed as reduction in cell viability at 1 uM after 24 hrs in presence of […] inhibitor E-64d by MTT assay; format: functional, cell-based
Procedure, shortened: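 PC3 cells pretreated with autophagy inhibitor 3-MA or E64d, then given 1 μM compound for 24 h. Viability measured by MTT (4 h, 570 nm). Morphology checked by phase-contrast microscopy.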

PC-3 [2] = assay: Induction of apoptosis in human PC3 cells assessed as early apoptotic cells at 0.5 uM after 24 hrs by Annexin V-FITC/propidium iodide based flow cytometric analysis (reference value: 2.3 %); format: functional
Procedure, shortened: (§1)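 PC3 cells exposed to 0.5, 1 or 2 μM for 24 h, then stained with Annexin V-FITC and PI and analyzed by FACSCalibur flow cytometry. Populations assigned as necrotic (Annexin V−/PI+), late apoptotic (double positive), normal (Annexin V−/PI−) and early apoptotic (Annexin V+/PI−). DMSO vehicle control.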

PC-3 [3] = assay: Growth inhibition of human PC3 cells at IC30 in presence of MG139 assessed as combination index by MTT assay; format: functional
Procedure, shortened: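 PC3 cells incubated with increasing concentrations of compound combined with a second agent (bortezomib or partner compound). Viability determined, combination index calculated: CI < 1 synergism, = 1 additive, > 1 antagonism.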

PC-3 [4] = assay: Induction of cell cycle arrest in human PC3 cells assessed as accumulation in G0/G1 phase at 2 uM after 24 hrs by […]propidium iodide based flow cytometric analysis (reference value: 43.5 to 62.5 %); format: functional
MCF7 = assay: Cytotoxicity against human MCF7 cells assessed as cell growth inhibition after 24 hrs by MTT assay; format: functional, cell-based; conditions: MCF7, 24 h
Procedure, shortened: (§2)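 Cells seeded 24 h in RPMI 1640 + 10% FBS. RWPE-1 was kept in K-SFM with bovine pituitary extract and EGF. Cells then exposed to compounds for 24 h at 37 °C, 5% CO2, with DMSO vehicle and docetaxel as positive control. MTT added for 4 h, absorbance read at 570 nm. Triplicate runs, IC50 reported as mean of three experiments.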

PC-3 [5] = assay: Induction of autophagy in human PC3 cells assessed as increase in p62/SQSTM1 expression after 4 hrs by Western blot analysis; format: functional, cell-based
Procedure, shortened: (§3)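 PC3 cells in RPMI 1640 with 10% FBS, treated with compound for timed intervals. DMSO vehicle control. Lysis in RIPA buffer, 40 μg protein per lane on SDS-PAGE, transfer to nitrocellulose. Primary antibodies overnight at 4 °C, HRP-secondary 45 min, ECL detection. GAPDH or β-actin used as loading control.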

PC-3 [6] = assay: Induction of morphological changes in human PC3 cells assessed as formation of massive cytoplasmic vacuoles at 1 uM after 12 hrs by confocal microscopic analysis; format: functional, cell-based
PC-3 [7] = assay: Induction of autophagy in human PC3 cells assessed as vacuole formation at 1 uM after 24 hrs in presence of […] inhibitor E-64d by phase-contrast microscopic analysis; format: functional, cell-based
Procedure, shortened: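 PC3 cells were pretreated with the autophagy inhibitor (3-MA or E64d), then exposed to 1 μM test agent for 24 h. Morphology was imaged by phase-contrast microscopy, and viability was read by MTT at 570 nm. Comparison was against agent-only cells.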

PC-3 [8] = assay: Cytotoxicity against human PC3 cells transfected with LC3-targeting siRNA assessed as reduction in cell viability at 1 uM after 24 hrs by Western blot analysis; format: functional, cell-based
Procedure, shortened: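 PC3 cells plated at 20−30% confluence and transfected 24 h later with 50 nM LC3-targeting or scramble siRNA. After 48 h, cells were exposed to 1 μM compound for a further 24 h. Read-out by Western blot and phase-contrast imaging.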

PC-3 [9] = assay: Induction of apoptosis in human PC3 cells assessed as necrotic cells at 2 uM after 24 hrs by Annexin V-FITC/propidium iodide based flow cytometric analysis (reference value: 1.1 %); format: functional; procedure, shortened: as §1
PC-3M [10] = assay: Antitumor activity against human PC3M-lluc-C6 cells xenografted in athymic Balb/c mouse assessed as decrease in tumor burden by measuring photon intensity at 15 mg/kg, ip measured on day 18 by bioluminescence method (reference value: 2.332 x 10^10 photons/s/cm2); format: functional
MDA-MB-231 = assay: Cytotoxicity against human MDA-MB-231 cells assessed as cell growth inhibition after 24 hrs by MTT assay; format: functional, cell-based; conditions: MDA-MB-231, 24 h; procedure, shortened: as §2
PC-3 [11] = assay: Induction of cell cycle arrest in human PC3 cells assessed as accumulation in G2 phase at 1 uM after 24 hrs by […]propidium iodide based flow cytometric analysis (reference value: 16.3 to 25 %); format: functional
PC-3 [12] = assay: Induction of apoptosis in human PC3 cells assessed as viable cells at 2 uM after 24 hrs by Annexin V-FITC/propidium iodide based flow cytometric analysis (reference value: 95.4 %); format: functional; conditions: PC-3, 24 h, read-out: Activity; procedure, shortened: as §1
PC-3 [13] = assay: Induction of vacuolization in human PC3 cells in presence of AcT-D after 24 hrs by phase-contrast microscopic analysis; format: functional, cell-based
Procedure, shortened: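 PC3 cells pretreated with 10 μM actinomycin D or 5 μM cycloheximide, then treated with agent for 24 h. Vacuolization imaged by phase-contrast microscopy; viability by MTT.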

PC-3 [14] = assay: Induction of cytoplasmic vacuolation in human PC3 cells assessed as formation of small vacuoles at 1 uM after 4 hrs by phase-contrast microscopic analysis; format: functional, cell-based
Procedure, shortened: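 PC3 cells in RPMI 1640 with 10% FBS at 37 °C, 5% CO2, treated with 1 μM agent for 0−24 h; DMSO vehicle control. Vacuole appearance, size and number followed over time by phase-contrast microscopy at constant magnification.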

PC-3 [15] = assay: Induction of apoptosis in human PC3 cells assessed as early apoptotic cells at 2 uM after 24 hrs by Annexin V-FITC/propidium iodide based flow cytometric analysis (reference value: 2.3 %); format: functional; procedure, shortened: as §1
PC-3 [16] = assay: Cytotoxicity in human PC3 cells assessed as reduction in cell viability incubated for 22 hrs after ER stress inhibitor 4-PBA exposure for 2 hrs by MTT assay; format: functional, cell-based
Procedure, shortened: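 PC3 cells pretreated 2 h with 4-PBA (100 μM), then compound added for a further 22 h. Viability measured by MTT. GRP78 assessed by Western blot, along with XBP1 mRNA splicing analysis. Morphology by phase contrast.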

PC-3M [17] = assay: Induction of ER stress i in human PC3M-lluc-C6 cells xenografted in athymic Balb/c mouse assessed as increase in GRP78 protein levels at 15 mg/kg, ip administered every 2 days for 18 days by Western blot and immunohistochemical staining method; format: functional, organism-based
Procedure, shortened: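 Tumor tissue from PC3M-luc-C6 xenografts in BALB/c-nu mice dosed 15 mg/kg i.p. every 2 days. GRP78 measured by Western blot and by immunohistochemistry (anti-GRP78 1:500 overnight at 4 °C, HRP/DAB, hematoxylin counterstain).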

PC-3 [18] = assay: Cytotoxicity in human PC3 cells assessed as reduction in cell viability after 24 hrs in presence of AcT-D by MTT assay; format: functional, cell-based
Procedure, shortened: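 PC3 cells pretreated with 10 μM actinomycin D or 5 μM cycloheximide, then treated with compound for 24 h. Viability by MTT at 570 nm. Vacuolation imaged by phase-contrast microscopy.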

PC-3 [19] = assay: Induction of ER stress in human PC3 cells assessed as upregulation of GRP78 after 4 hrs by Western blot analysis; format: functional, cell-based; procedure, shortened: as §3
PC-3M [20] = assay: Antitumor activity against human PC3M-lluc-C6 cells xenografted in athymic Balb/c mouse assessed as tumor weight at 15 mg/kg, ip administered every 2 days for 18 days (reference value: 0.71 +/- 0.06 g); format: functional

**Q.** Which results are given for `Cc1cc(C)cc(COc2cc3c(cc2OCc2cc(C)cc(C)c2)[C@@H]2C[C@H](O)C[C@@H](C)N2CC3)c1` (racemic)?
**A.** Activity (PC-3 [1]): inactive; Activity (PC-3 [2]): 2.5%; CI (PC-3 [3]): 0.1 - 0.3; Activity (PC-3 [4]): 80.2 - 81.4%; IC50 (MCF7): 510 nM; Activity (PC-3 [5]): inactive; Activity (PC-3 [6]): Active; Activity (PC-3 [7]): Active; Activity (PC-3 [8]): inactive; Activity (PC-3 [9]): 3.1%; Activity (PC-3M [10]): 1.766 ×10⁹ /s/cm2; IC50 (MDA-MB-231): 820 nM; Activity (PC-3 [11]): 11.9 - 14.5%; viability at 2 µM (PC-3 [12]): 40%; Activity (PC-3 [13]): inactive; Activity (PC-3 [14]): Active; Activity (PC-3 [15]): 20.5%; Activity (PC-3 [16]): inactive; Activity (PC-3M [17]): Active; Activity (PC-3 [18]): inactive; Activity (PC-3 [19]): Active; Activity (PC-3M [20]): 0.42 g
